Hits are enriched below; roughly 3.2% of the tested compounds scored in any of these assays.
S100A4 MyoIIA: blocks human S100A4 binding to myosin IIA peptide; S100A4/TAMRA-MyoIIA peptide fluorescence polarization; 360,000 compounds, 0.14% hits; inhibition, % at 10.7 µM;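 active = mean inhibition of at least 70% across replicates, with every replicate also reaching that level; inconclusive = mean inhibition reaches 70% but some replicates fall short; inactive = mean inhibition below 70%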
Target sequence (P26447 whole entry, looked up): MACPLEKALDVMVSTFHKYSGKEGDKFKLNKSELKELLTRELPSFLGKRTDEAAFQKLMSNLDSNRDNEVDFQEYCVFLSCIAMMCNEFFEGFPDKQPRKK
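Material: S100A4 monomer protein / Buffer or medium: 50 mM HEPES pH 7.2, 10 mM CaCl2, 100 mM KCl / Times: 5 min incubation before reading / Benchmarks: neutral control DMSO, positive control TFP / Reagent: labelled myosin peptide probe, 5 nM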
AF4-AF9 inh: blocks AF4 peptide binding to human AF9; inhibition, % at 10 µM; AlphaScreen, biotin-AF4 peptide binding to FLAG-AF9; 350,000 compounds, 0.47% hits;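 active = every replicate reaching a set inhibition limit, whatever the replicate mean, cut at about 25% in these data; inconclusive = mean inhibition reaches that limit but some replicates miss it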
Target sequence (P42568 whole entry, looked up): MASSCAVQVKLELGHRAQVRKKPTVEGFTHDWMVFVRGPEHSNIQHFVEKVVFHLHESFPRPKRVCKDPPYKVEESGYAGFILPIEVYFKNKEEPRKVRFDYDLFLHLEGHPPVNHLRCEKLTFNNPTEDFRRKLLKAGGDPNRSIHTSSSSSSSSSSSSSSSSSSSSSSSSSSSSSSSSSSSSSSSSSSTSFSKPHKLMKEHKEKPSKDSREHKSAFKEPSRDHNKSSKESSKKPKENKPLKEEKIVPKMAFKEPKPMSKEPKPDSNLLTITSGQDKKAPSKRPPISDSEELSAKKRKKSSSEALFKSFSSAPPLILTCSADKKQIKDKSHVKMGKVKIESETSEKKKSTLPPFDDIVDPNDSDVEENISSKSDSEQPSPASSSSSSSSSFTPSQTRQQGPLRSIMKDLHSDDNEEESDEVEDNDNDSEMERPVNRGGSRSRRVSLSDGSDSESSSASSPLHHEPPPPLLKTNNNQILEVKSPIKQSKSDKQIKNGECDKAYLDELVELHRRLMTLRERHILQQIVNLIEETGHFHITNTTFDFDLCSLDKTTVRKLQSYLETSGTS
Cneo AK release: causes C. neoformans cell lysis | adenylate kinase release luminescence, 4 h; normalised: neutral wells 0, clomiphene wells 100 | lysis activity, % at 15 µM | 360,000 compounds, 0.2% hits | AID 651654;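 active = mean lysis activity across replicates of at least 80%, whatever share of replicates individually reach that level; inactive = mean lysis activity below 80%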
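Test system: log-phase Cryptococcus neoformans yeast cells; Quantity: yeast cell density of 5 × 10^6 cells/mL; Buffer or medium: YPD; Doses: single compound concentration per well; Timing: 4 h at 37 °C static, read 1 h later; Measured by: AK luminescence; Read-out basis: lysis from increased AK signal; Control set: Clomiphene as positive control.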
DENV2 CPE: protects cells from dengue virus 2 cytopathic effect; DENV2-infected cells, cytopathic effect rescue, plate reader; CPE inhibition, % at 9.99 µM; 350,000 compounds, 1.7% hits; in the data active = CPE inhibition above about 20%, passing the limit was not always enough; inconclusive = no clear call, values can overlap the other calls; tested in BHK-21 cells
rRNA inh HTS: inhibits bacterial ribosomal RNA function over humanized ribosomes; GFP signal change (wild-type ribosome), % (test concentration not listed); E. coli WT GFP vs humanized-ribosome RFP mutants, fluorescence, 24 h; stronger effect = lower value; DMSO median 0, no signal -100; 350,000 compounds, 1.6% hits;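 active = significant combined selectivity score with lowered wild-type GFP, culture density cut under 30%, mutant RFP and density less affected; inactive = any of these conditions unmet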
PfHsp90 set2: reduces growth (ATP signal) of yeast expressing P. falciparum Hsp90; AID 504621; inhibition, % at 9.4 µM; 310,000 compounds, 0.32% hits; S. cerevisiae expressing PfHsp90, BacTiter-Glo ATP, 48 h; yeast lacking PDR1 and PDR3 efflux regulators;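 active = every replicate shows inhibition above about 80%, whatever the replicate mean, limit read from the data; inconclusive = mean inhibition reaches the set limit but some replicate falls short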
A number is an active result; n = inactive; u = inconclusive; x = not tested or not shown.

SMILES | S100A4 MyoIIA | AF4-AF9 inh | Cneo AK release | DENV2 CPE | rRNA inh HTS | PfHsp90 set2
COc1ccccc1S(=O)(=O)N[C@@H]1CC[C@@H](CCNC(=O)C2CCCC2)O[C@@H]1CO | n | n | n | 20.1 | n | x
C[C@@H]1CCCCO[C@H](CN(C)C(=O)NC2CCCCC2)[C@H](C)CN([C@H](C)CO)C(=O)c2cc(NC(=O)Nc3ccc(C(F)(F)F)cc3)ccc2O1 | n | n | n | 31 | n | x
CCc1cc(-c2n[nH]c(C)c2-c2nc3ccccc3n2C)c(O)c(CN2CCN(C)CC2)c1O | n | 25.2 | n | n | n | n
CCc1ccc(NC(=O)CCC(=O)N2CCSc3ccccc32)cc1 | n | n | n | n | n | n
C[C@@H]1CN([C@@H](C)CO)C(=O)c2cc(-c3ccc(F)cc3)cnc2O[C@@H]1CN(C)C(=O)Nc1ccc(F)cc1 | x | x | x | x | n | x
CCCCCC(=O)NC1CCCCN(C)C1=O (configuration not stated) | n | x | x | 76 | n | x
c1cncc(C(c2nnnn2C2CCCCC2)N2CCCCC2)c1 (configuration not stated) | n | n | n | n | -20.0 | n
O=C(Cc1ccccc1)N[C@H]1C=C[C@@H](CC(=O)N2CCCCC2)O[C@H]1CO | n | n | n | n | n | x
OC[C@H]1[C@H](c2ccc(-c3ccc(F)cc3)cc2)[C@H]2CN(Cc3ccccn3)CCCCN21 | n | n | n | n | n | x
COc1cc2c(cc1OC)C(=O)N1[C@H]3c4ccccc4OC[C@@H]3[C@H](c3ccccc3)[C@]1(C)C(=O)N2 | n | x | n | u | n | 86.3
CCCNC(=O)N1C[C@H](O)COC[C@H]2O[C@H](CC(=O)N3CCN(C)CC3)CC[C@@H]21 | n | n | 118 | n | n | x
COc1ccccc1-c1nn2c(-c3ccco3)nnc2s1 | n | n | n | x | -21.8 | n
COc1ccc(NS(=O)(=O)c2nnc(NC(=O)c3ccccc3F)s2)cc1 | n | n | n | n | -10 | n
O=C1C=C(NCc2ccc(Cl)cc2)CC(c2ccco2)C1 (configuration not stated) | x | x | n | x | x | n
C[C@@H]1CN([C@@H](C)CO)C(=O)Cc2cc(NS(=O)(=O)c3ccc(F)cc3)ccc2O[C@@H]1CN(C)Cc1ccc(Oc2ccccc2)cc1 | n | n | n | n | n | x
N#C[C@@H]1[C@H](c2ccc(-c3cncnc3)cc2)[C@H](CO)N1C(=O)C1CC1 | n | n | n | n | n | x
CC(C)CCN(C(=O)Nc1ccc(Cl)cc1)C1CCN(C(C)C)CC1 | n | n | x | n | -35 | n
O=C(CCCc1ccccc1)Nc1ccnn1C1CCN(Cc2ccccc2)CC1 | n | n | n | n | n | n
CN1CCN(CCCNC(=O)c2ccc(/C=C3/Sc4ccccc4N(Cc4cccc(Cl)c4)C3=O)cc2)CC1 | n | 27 | n | n | n | n
COc1cccc(OCc2nnc(SCc3cc(=O)[nH]c4ccccc34)o2)c1 | n | 38.3 | x | n | n | n
C[C@H](CO)N1C[C@H](C)[C@H](CN(C)S(C)(=O)=O)OCCCC[C@H](C)Oc2ccc(NC(=O)Nc3ccc(C(F)(F)F)cc3)cc2C1=O | n | n | n | n | n | x
O=C(N/N=C/c1ccc([N+](=O)[O-])o1)c1sc2ccccc2c1Cl | n | n | x | n | n | 103.5
Cc1ccc(S(=O)(=O)N[C@@H]2CC[C@@H](CCNC(=O)C3CCOCC3)O[C@H]2CO)cc1 | n | n | n | 21.1 | n | x
CN1C[C@H](O)COC[C@@H]2O[C@H](CC(=O)NC3CCC3)CC[C@H]21 | n | n | n | n | n | x
NNc1nc2sc3c(c2c(=O)n1Cc1ccccc1)CCC3 | n | n | n | n | -33.5 | n
SMILES | S100A4 MyoIIA | AF4-AF9 inh | Cneo AK release | DENV2 CPE | rRNA inh HTS | PfHsp90 set2
CCCC(=O)Nc1ccc2c(c1)OC[C@@H](C)N(C(=O)CC1CC1)C[C@@H](C)[C@@H](OC)CN(C)C2=O | n | n | n | n | n | x
O=C(c1cnn(C(=O)c2ccco2)c1)c1cc(Cl)cc(Cl)c1O | n | n | n | n | -25.0 | n
O=C(C[C@@H]1CC[C@@H]2[C@H](COC[C@@H](O)CN2S(=O)(=O)c2ccc(F)cc2)O1)NCc1ccc(Cl)c(Cl)c1 | n | n | n | 29 | n | x
C[C@@H]1CN([C@@H](C)CO)C(=O)Cc2cc(NS(=O)(=O)c3ccc(F)cc3)ccc2O[C@@H]1CN(C)C | n | n | n | n | n | x
C[C@@H]1CN([C@@H](C)CO)C(=O)Cc2cc(NC(=O)C3CC3)ccc2O[C@@H]1CN(C)C(=O)Nc1ccccc1 | n | n | n | u | n | x
CN1CCCC1c1cccnc1 (configuration not stated) | n | n | n | 117 | n | n
Cc1ccc(NS(=O)(=O)c2ccc(-c3csc(C)n3)s2)c(C)c1 | n | n | n | n | -38.2 | n
COC1=CC(=O)OC(c2cccc([N+](=O)[O-])c2)C1 (configuration not stated) | n | x | x | 41.2 | x | x
O=C(N[C@@H]1CC[C@@H](CCNS(=O)(=O)c2ccccc2)O[C@H]1CO)c1cccnc1 | n | n | n | 32.1 | n | x
CN1C(=O)c2cc(NC(=O)c3ccccc3)ccc2OC[C@H]2O[C@@H](CC(=O)NC3CCCC3)CC[C@H]21 | n | n | n | u | n | x
C=C[C@@H](COC(=O)c1ccc([N+](=O)[O-])cc1)N(Cc1ccc(OC)cc1)S(=O)(=O)c1ccc(Br)cc1 | n | n | n | 24 | x | x
C[C@@H]1CN([C@@H](C)CO)C(=O)c2cc(NC(=O)NC3CCCCC3)ccc2O[C@@H](C)CCCCO[C@@H]1CN(C)Cc1ccc2c(c1)OCO2 | n | n | n | n | n | x
Fc1ccc(N2CCN(C3=Nc4cccc5cccc3c45)CC2)cc1 | n | 32 | x | n | n | n
N#C[C@H]1[C@H](c2ccccc2C2=CCCCC2)[C@@H](CO)N1C(=O)NC1CCCC1 | n | n | x | n | n | x
O=C(N[C@H](C(=O)N1CCC[C@H]1C(=O)NC1CCCC1)C1CCCCC1)c1ccc(Cl)cc1Cl | n | x | x | n | -28 | x
O=C(Cc1ccccc1)N1CC2(C1)[C@@H](c1ccccc1)[C@@H](CO)N2C(=O)Cc1ccccc1 | n | n | x | n | n | x
CC1=C(C(=O)OC2CCCCCCC2)C(c2ccc(O)cc2)NC(=O)N1 (configuration not stated) | n | n | n | n | -43.1 | n
